Average score, Inhibition and IC50 data for one compound are collected here from ChEMBL document CHEMBL1127556, “Synthesis and topical antiinflammatory and antiallergic activities of antioxidant o-aminophenol derivatives” (J Med Chem, 1994).

In brackets after ≈: the same amount, converted by molar mass.

The species entered for series [1] is Oryctolagus cuniculus. The experiment in a line: Compound was evaluated for primary irritation test by applying at the abraded site and the average score was reported. Number of animals tested =6. It counts as toxicity, organism-based. The conditions noted are these: rabbit, in vivo, topical_or_ocular. Put shortly:
(§1)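 Rabbit backs shaved and depilated; 0.5 g compound applied to four sites (two intact, two abraded) under gauze for 24 h. Sites examined grossly 24 and 72 h after removing covering; scored by Draize method.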

Series [2] has as its system Mus musculus. The series is described as follows: Evaluated for its inhibitory effects on 12-O-tetradecanoylphorbol-13-acetate (TPA) -induced edema in mouse ear at a dose of 100 ug/site. It counts as functional. Put shortly: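 Male ICR mice, 30–40 g, 10–15 per group. Test compound applied in 25 μL acetone/pyridine/water 97:2:1 containing TPA (200 μg/mL) to the inner surface of one ear. Killed with CO2 5 h later; 6-mm ear punch weighed wet for edema. ED50 taken from three-point dose titration curves.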

For series [3], the species on record is Oryctolagus cuniculus. The series is described as follows: Compound was evaluated for primary irritation test by applying at the intact site and the average score was reported. Number of animals tested =6. It counts as toxicity, organism-based. The conditions noted are these: rabbit, in vivo, topical_or_ocular. Put shortly:
as §1

For series [4], the species on record is Rattus norvegicus. The series is described as follows: Evaluated for its antioxidative effect using the thiobarbituric acid (TBA) method in rat. It is filed as functional. Put shortly:
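Test sample in 67 mM phosphate buffer pH 7.4 mixed with 10% male Wistar rat (300–400 g) forebrain homogenate. Shaken 1 h at 37 °C, deproteinated with 20% TCA. Supernatant heated 10 min at 100 °C with 1.2% thiobarbiturate; absorbance read at 532 nm.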

Series [5] is filed under the species Mus musculus. The experiment in a line: Inhibitory effects on delayed type hypersensitive reaction in mouse ears at a dose of 300 ug/site. It counts as functional. In a few lines:
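ICR mice, 10 or 12 per group, sensitized by abdominal swabbing with 0.1 mL antigen in acetone (7% picryl chloride or 1% OXA). DTH response assessed in mouse ears.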

The species named for series [6] is Rattus norvegicus. The series is described as follows: Inhibitory effects on passive cutaneous anaphylaxis in rats at a dose of 1 mg/site. It is filed as functional. Put shortly: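 Male SD rats, eight per group, sensitized intradermally at two dorsal sites with 0.05 mL anti-ovalbumin rat IgE serum diluted 1:8 in 0.9% saline. Compound applied topically to those sites 5 h before iv challenge 48 h later with 2 mg ovalbumin plus 5 mg Evans blue in 1 mL. Extravasated dye measured 30 min later; percent inhibition versus control group.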

Series [7] concerns Mus musculus. The experiment in a line: Inhibitory effects on arachidonic acid (AA) induced mouse ear edema at a dose of 100 ug/ear. It counts as functional. Put shortly: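 Male ICR mice (30–40 g, 10–15 per group). Compound in 25 μL acetone/pyridine/water 97:2:1 with arachidonic acid (50 mg/mL) applied to inner surface of one ear. After 1 h, CO2 sacrifice, 6-mm disk punched, edema measured as change in wet weight versus controls.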

A word on the Inhibition: it is the drop in the measured response relative to a control, in per cent. Read a high Inhibition as strong suppression. For orientation: IC50 means the concentration that gives 50% inhibition. `Cc1ccc(O)c(NCCCN2CCC(C(O)(c3ccccc3)c3ccccc3)CC2)c1`: the Average score in the series listed under Oryctolagus cuniculus [1] and in the series listed under Oryctolagus cuniculus [3] was 0 throughout. In addition, the Inhibition is given as 89% in the series with Mus musculus [2], 77% in the series filed under Mus musculus [5], 36.8% in the series filed under Rattus norvegicus [6] and 61.5% with Mus musculus [7]. This compound also returned an IC50 in the series filed under Rattus norvegicus [4] of 0.029 µg/mL (≈ 0.0673 µM).
